Measured values published in ChEMBL document CHEMBL3758157, “Design, synthesis, and evaluation of potent Wnt signaling inhibitors featuring a fused 3-ring system” (Eur J Med Chem, 2016).
In brackets after ≈: the same amount, converted by molar mass. Activity calls are given as the source filed them. The rule behind the calls is not given here.

Assays:
[1] = Cytotoxicity against mouse NIH/3T3 cells by GRE-Luciferase reporter gene assay; type: cell-based; settings: nih3t3
In short: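 NIH3T3 cells carrying GRE-luciferase reporter stimulated with 10 nM SAG as Hh pathway agonist, used as counter-screen for nonspecific cytotoxicity.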

[2] = Inhibition of Wnt signaling (unknown origin) expressed in mouse L Wnt3A cells co-cultured with HEK293 cells after 48 hrs by Super-top flash reporter gene assay; type: cell-based; settings: Homo sapiens, HEK293, 48 h
In short: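 Mouse L Wnt3A cells and HEK293 Super-Top Flash TCF-luciferase stable cells mixed 1:1, 12,000 cells/well, grown 24 h, then compound in DMSO diluted in DMEM added. After 48 h at 37°C, Bright-Glo luminescence read; IC50 from signal inhibition, geometric mean of at least two runs ± SEM; LGK974 standard in each run.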

[3] = Intrinsic clearance in human liver microsomes at 1 uM preincubated for 10 mins followed by NADPH addition measured for 30 to 60 mins by LC-MS/MS analysis; type: ADME; settings: read-out: CLH
In short: (§1)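 Liver microsomes (mouse or human, 0.2 mg/mL) with 1 µM substrate in 100 mM phosphate pH 7.4, preincubated 10 min, then started with 1 mM NADPH. Sampled at 0, 30, 60 min, quenched in cold acetonitrile with internal standard, LC-MS/MS. t1/2 from ln % remaining slope; scaled with 20 mg protein/g liver, liver 87.5 (mouse) or 25.7 (human) g/kg.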

[4] = Chemical stability in simulated gastric fluid assessed as compound remaining at 200 uM at 40 degC after 24 hrs by HPLC technique; type: physicochemical; settings: read-out: Stability
In short: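 Compound at 200 µM in simulated gastric fluid (3.8 mL conc. HCl diluted to 1000 mL water), held at 40°C for 24 h; percent remaining reported.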

[5] = Half life in mouse liver microsomes at 1 uM preincubated for 10 mins followed by NADPH addition measured for 30 to 60 mins by LC-MS/MS analysis; type: ADME; in short: as §1
[6] = AUC (0 to 24 hrs) in Sprague-Dawley rat plasma at 10 mg/kg, po by LC-MS/MS analysis; type: ADME, organism-based; set-up: dose 10 mg/kg, time < 24 hr, route oral
In short: (§2)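 Male Sprague-Dawley rats (200-250 g), fasted 12 h before dosing, food returned ~4 h post-dose. Solution at 1 mg/mL in NMP/Tween80/PEG400/water (10/1/50/39) given by tail vein at 2 mL/kg or oral gavage at 10 mL/kg. Plasma from timed blood samples precipitated with cold acetonitrile plus internal standard, measured by LC-MS/MS; noncompartmental PK parameters.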

[7] = tested on: Rattus norvegicus; experiment: AUC (0 to 24 hrs) in Sprague-Dawley rat plasma at 2 mg/kg, iv by LC-MS/MS analysis; type: ADME, organism-based; set-up: dose 2 mg/kg, time < 24 hr, route intravenous; settings: in vivo; in short: as §2
[8] = Tmax in Sprague-Dawley rat plasma at 10 mg/kg, po by LC-MS/MS analysis; type: ADME, organism-based; in short: as §2
[9] = Stability in rat plasma assessed as compound remaining at 1 uM after 8 hrs by LC-MS/MS analysis; type: ADME, cell-free; settings: read-out: Stability
In short: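 Compound at 1 µM incubated in blank rat plasma for 8 h, deproteinized with acetonitrile plus internal standard, centrifuged, supernatant measured by LC-MS/MS; percent remaining.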

[10] = Half life in human liver microsomes at 1 uM preincubated for 10 mins followed by NADPH addition measured for 30 to 60 mins by LC-MS/MS analysis; type: ADME; in short: as §1
[11] = Volume of distribution at steady state in Sprague-Dawley rat at 2 mg/kg, iv by LC-MS/MS analysis; type: ADME, organism-based; settings: in vivo, read-out: Vdss; in short: as §2
[12] = Cmax in Sprague-Dawley rat plasma at 10 mg/kg, po by LC-MS/MS analysis; type: ADME, organism-based; set-up: dose 10 mg/kg, route oral; in short: as §2
[13] = Oral bioavailability in Sprague-Dawley rat at 10 mg/kg by LC-MS/MS analysis; type: ADME, organism-based; settings: in vivo; in short: as §2
[14] = Half life in Sprague-Dawley rat at 10 mg/kg, po by LC-MS/MS analysis; type: ADME, organism-based; settings: in vivo; in short: as §2
[15] = Intrinsic clearance in mouse liver microsomes at 1 uM preincubated for 10 mins followed by NADPH addition measured for 30 to 60 mins by LC-MS/MS analysis; type: ADME; settings: read-out: CLH; in short: as §1
[16] = Effect on Wnt3A level in HEK293T cells transfected with pLibin-WNT3A plasmid at 0.1 uM after 48 hrs by Western blot technique; type: cell-based; settings: human, hek-293t
In short: (§3)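 HEK293T cells in 6-well plates at 60% confluence, transfected with 1 µg pLibin-WNT3A plasmid or vehicle and treated at the same time with 0.1 µM compound. After 48 h, culture supernatant and cell lysate (40-50 µg protein) separated by SDS-PAGE, blotted to PVDF and probed for Wnt3A.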

[17] = Cmax in Sprague-Dawley rat plasma at 2 mg/kg, iv by LC-MS/MS analysis; type: ADME, organism-based; set-up: dose 2 mg/kg, route intravenous; in short: as §2
[18] = Half life in Sprague-Dawley rat at 2 mg/kg, iv by LC-MS/MS analysis; type: ADME, organism-based; settings: in vivo; in short: as §2
[19] = biological target: T1, Protein-serine O-palmitoleoyltransferase porcupine (Homo sapiens) (UniProt Q9H237); experiment: Inhibition of porcupine (unknown origin) in HEK293T cells transfected with pLibin-WNT3A plasmid assessed as reduction in Wnt3A secretion into cell culture medium at 0.1 uM after 48 hrs by Western blot technique; type: cell-based; settings: HEK-293T; in short: as §3
T1 sequence (whole entry): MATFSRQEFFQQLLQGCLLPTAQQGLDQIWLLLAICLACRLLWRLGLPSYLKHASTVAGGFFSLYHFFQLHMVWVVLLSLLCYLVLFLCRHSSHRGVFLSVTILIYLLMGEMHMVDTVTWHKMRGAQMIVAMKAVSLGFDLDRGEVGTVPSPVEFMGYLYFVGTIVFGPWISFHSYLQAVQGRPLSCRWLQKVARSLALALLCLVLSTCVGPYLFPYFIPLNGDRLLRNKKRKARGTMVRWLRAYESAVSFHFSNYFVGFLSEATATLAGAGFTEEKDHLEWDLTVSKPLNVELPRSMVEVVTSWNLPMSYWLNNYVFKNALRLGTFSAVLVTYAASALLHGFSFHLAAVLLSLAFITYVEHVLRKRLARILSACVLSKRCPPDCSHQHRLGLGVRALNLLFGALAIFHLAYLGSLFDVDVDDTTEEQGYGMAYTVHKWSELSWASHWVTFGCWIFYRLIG

[20] = Thermodynamic solubility of the compound in FaSSIF at 4 mg/ml at pH 6.5 after overnight incubation by LC-MS/MS analysis; type: physicochemical; settings: read-out: Therm_solubility
In short: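 4 mg/mL suspension in FaSSIF (pH 6.5) shaken 1 h, then equilibrated overnight at room temperature; supernatant after centrifugation quantified by LC-MS/MS.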

[21] = tested on: Wnt3A; experiment: Potency index, ratio of LGK974 IC50 to compound IC50 for Wnt signaling (unknown origin) expressed in mouse L Wnt3A cells co-cultured with HEK293; type: cell-based; settings: Homo sapiens

Structure (SMILES)	IC50 [2]	Activity [1]	other results
O=C(Cc1ccc2c(c1)Cc1ccccc1-2)Nc1ccc(-c2cnccn2)cn1	454 nM	Non-toxic	
O=C(Cc1ccc2c(c1)Cc1ccccc1-2)Nc1ccc(-c2cccnc2)cc1	231 nM	Non-toxic	
O=C(Cc1ccc2c(c1)C(=O)c1ccccc1-2)Nc1ccc(-c2cnccn2)cn1	> 1000 nM	Non-toxic	
O=C(Cc1ccc2c(c1)oc1ccccc12)Nc1ccc(-c2cnccn2)cn1	136 nM	Non-toxic	
Cc1cc(-c2ncc(CC(=O)Nc3ccc4c5ccccc5n(C)c4c3)cc2C)ccn1	49 nM	Non-toxic	
O=C(Cc1ccc2c(c1)C(=O)c1ccccc1-2)Nc1ccc(-c2cccnc2)cc1	> 1000 nM	Non-toxic	
Cc1cc(-c2ccc(CC(=O)Nc3ccc4c5ccccc5n(C)c4c3)cc2)ccn1	191 nM	Non-toxic	
Cc1cc(-c2ncc(CC(=O)Nc3ccc4c(c3)oc3ccccc34)cc2C)ccn1	13 nM	Non-toxic	
O=C(Cc1ccc2c(c1)oc1ccccc12)Nc1ccc(-c2cccnc2)cc1	544 nM	Non-toxic	

Now those with a lower IC50 [2], led by results:

IC50 [2]	Structure (SMILES)	Activity [1]	other results
2.3 nM	Cc1cc(-c2ccc(CC(=O)Nc3ccc4c(c3)[nH]c3ccccc34)cc2)ccn1	Non-toxic	CLint scaled at 1 µM [3]: 2.46 L/h/kg; remaining at 24 h, 200 µM [4]: 100%; half-life at 1 µM [5]: 1.52 h; AUC(0-t) at 24 h [6]: 11.3 µg·h/mL; AUC [7]: 7.442 µg·h/mL; Tmax [8]: 1 h; remaining at 8 h, 1 µM [9]: 100%; half-life at 1 µM [10]: 0.717 h; Vd [11]: 2.7 L/kg; Cmax [12]: 2.88 µg/mL; bioavailability [13]: 30%; half-life [14]: 3.1 h; CLint scaled at 1 µM [15]: 4.02 L/h/kg; Activity [16]: Non-toxic; Cmax [17]: 1.95 µg/mL; half-life [18]: 2.5 h; inhibition [19]: Active; solubility thermodynamic [20]: 2 µg/mL (≈ 5.11 µM)
2.8 nM	Cc1cc(-c2ncc(CC(=O)Nc3ccc4c(c3)C(=O)c3ccccc3-4)cc2C)ccn1	Non-toxic	
0.9 nM	Cc1cc(-c2ncc(CC(=O)Nc3ccc(-c4cnccn4)cn3)cc2C)ccn1 [WNT-974]		Activity [16]: Non-toxic; inhibition [19]: Active
2.7 nM	Cc1cc(-c2ncc(CC(=O)Nc3ccc4c(c3)C(F)(F)c3ccccc3-4)cc2C)ccn1	Non-toxic	
0.45 nM	Cc1cc(-c2ccc(CC(=O)Nc3ccc4c(c3)C(=O)c3ccccc3-4)cc2)ccn1	Non-toxic	CLint scaled at 1 µM [3]: 8.94 L/h/kg; remaining at 24 h, 200 µM [4]: 99%; half-life at 1 µM [5]: 0.2 h; remaining at 8 h, 1 µM [9]: 100%; half-life at 1 µM [10]: 0.2 h; Ratio IC50 [21]: 2; CLint scaled at 1 µM [15]: 30.5 L/h/kg; Activity [16]: Non-toxic; inhibition [19]: Active; solubility thermodynamic [20]: < 1 µg/mL
1.4 nM	Cc1cc(-c2ccc(CC(=O)Nc3ccc4c(c3)Cc3ccccc3-4)cc2)ccn1	Non-toxic	
2.5 nM	Cc1cc(-c2ncc(CC(=O)Nc3ccc4c(c3)Cc3ccccc3-4)cc2C)ccn1	Non-toxic	
2.6 nM	Cc1cc(-c2ncc(CC(=O)Nc3ccc4c(c3)[nH]c3ccccc34)cc2C)ccn1	Non-toxic	
3.5 nM	Cc1cc(-c2ccc(CC(=O)Nc3ccc4c(c3)C(F)(F)c3ccccc3-4)cc2)ccn1	Non-toxic	
9 nM	Cc1cc(-c2ccc(CC(=O)Nc3ccc4c(c3)oc3ccccc34)cc2)ccn1	Non-toxic	
